These results are taken from ChEMBL document CHEMBL4152387, “Discovery of a Potent Grp94 Selective Inhibitor with Anti-Inflammatory Efficacy in a Mouse Model of Ulcerative Colitis” (J Med Chem, 2018).

Structures are written as SMILES. pKd: −log10 of the molar value. The source made the active and inactive calls. The rule behind the calls is not given here. Bounds are passed on as bounds.

In data set [1] the target is T1, Heat shock protein HSP 90-alpha (Homo sapiens, UniProt P07900). Briefly: Binding affinity to human His-tagged HSP90alpha N-terminal domain (1 to 236 residues) expressed in Escherichia coli BL21star (DE3) dissociation constant by biolayer interferometry. As to conditions: read-out: K. The procedure, abridged: (§1)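 Biotinylated His-tagged N-terminal protein, labelled in PBS pH 7.4 at one molar ratio with excess biotin removed by overnight dialysis, was loaded at 400 nM final onto streptavidin biosensors pre-wetted 10 min in kinetics buffer (PBS, 0.05% BSA, 0.01% Tween-20). Four compound concentrations in kinetics buffer were then tested for binding, with all data collected at 30 °C.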

Data set [2] deals with Mus musculus. Briefly: Anti-inflammatory activity in ip dosed C57BL/6 mouse model of DSS-induced ulcerative colitis assessed reduction in TNFalpha levels in serum co-administrated once daily with DSS measured on day 7 post dose by ELISA. Format: functional, organism-based. The procedure, abridged: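 DSS colitis in male C57BL/6 mice (3% DSS in water, 7 days, ip qd co-dosing, vehicle controls). Serum and colons taken at sacrifice on day 7; colon homogenate supernatants and serum assayed for mouse TNFα and IL-6 by ELISA kits; n = 5 samples per group.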

Data set [3] is filed under the species Canis lupus familiaris. Briefly: Binding affinity to dog His-tagged biotinylated GRP94 N41 deletion mutant (69 to 337 residues) expressed in Escherichia coli BL21star (DE3) assessed as association constant by biolayer interferometry. The procedure, abridged: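 His-tagged Grp94N biotinylated at one molar ratio in PBS pH 7.4, dialysed overnight, loaded at 400 nM on streptavidin biosensors after 10 min prewetting in PBS, 0.05% BSA, 0.01% Tween-20. Four compound concentrations in this buffer tested; binding recorded at 30 °C by biolayer interferometry.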

For data set [4], the species on record is Canis lupus familiaris. Briefly: Inhibition of FITC-geldanamycin binding to dog GST-tagged GRP94 N41 deletion mutant (69 to 337 residues) expressed in Escherichia coli BL21star (DE3) at 100 uM after 4 hrs by FP assay relative to control.
Data set [5] has as its target T1, Heat shock protein HSP 90-alpha. Briefly: Binding affinity to human His-tagged HSP90alpha N-terminal domain (1 to 236 residues) expressed in Escherichia coli BL21star (DE3) association constant by biolayer interferometry. Conditions: read-out: K. The procedure, abridged:
as §1

The target is the same in data set [6]. The data set is described as follows: Inhibition of FITC-geldanamycin binding to human His-tagged HSP90alpha N-terminal domain (1 to 236 residues) expressed in Escherichia coli BL21star (DE3) at 100 uM after 4 hrs by FP assay relative to control. The procedure, abridged: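 Hsp90αN (15 nM final) with GM-FITC (6 nM final) and compound in HEPES/KCl/MgCl2 buffer pH 7.4 with NP40, DTT, BGG; 4 h at 4 °C in dark; FP at ex 485/em 535 nm; inhibition computed against GM-FITC-only and protein-plus-probe controls; n = 3.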

Data set [7] in a line: Ratio of Kd for human His-tagged biotinylated HSP90alpha N-terminal domain (1 to 236 residues) to Kd for dog His-tagged biotinylated GRP94 N41 deletion mutant (69 to 337 residues).
Another data set deals with Endoplasmin (Homo sapiens, UniProt P14625). Briefly: Inhibition of GRP94 in human PANC1 cells assessed as down-regulation of integrin alphaL levels after 36 hrs by Western blot analysis. Format: cell-based. The gist of the method:
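Panc-1 cells treated 36 h at indicated concentrations; cell surface protein extracted with a membrane-fractionation kit; Western blot for integrin α2 and αL with β-actin loading control, infrared fluorescent secondary detection.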

Data set [8] concerns the target T1, Heat shock protein HSP 90-alpha. Briefly: Binding affinity to human His-tagged HSP90alpha N-terminal domain (1 to 236 residues) expressed in Escherichia coli BL21star (DE3) by biolayer interferometry. The gist of the method: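 His-tagged Hsp90N biotinylated in PBS pH 7.4 (one molar ratio), dialysed overnight, immobilized at 400 nM on streptavidin sensors; kinetics buffer PBS, 0.05% BSA, 0.01% Tween-20; four compound concentrations; 30 °C biolayer interferometry.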

Data set [9] relates to Mus musculus. Briefly: Anti-inflammatory activity in C57BL/6 mouse model of DSS-induced ulcerative colitis assessed reduction in body weight loss at 10 to 30 mg/kg, ip qd co-administrated with DSS measured until day 7 post dose. Format: functional, organism-based. The procedure, abridged: (§2)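 Male C57BL/6 mice (20−22 g), n = 8 per group, 3% DSS in drinking water for 7 days with ip qd dosing at 10 or 30 mg/kg; vehicle for normal and disease controls. Body weight, stool consistency and rectal bleeding recorded daily; DAI scored from weight loss, stool consistency and stool blood.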

Data set [10] relates to Mus musculus. The data set is described as follows: Anti-inflammatory activity in C57BL/6 mouse model of DSS-induced ulcerative colitis assessed reduction in disease activity index at 10 to 30 mg/kg, ip qd co-administrated with DSS measured until day 7 post dose. It is filed as functional, organism-based. The gist of the method: as §2
For data set [11], the system named is Mus musculus. Briefly: Subacute toxicity in C57BL/6 mouse assessed as effect on liver at 30 to 90 mg/kg, ip qd for 2 weeks by hematoxylin and eosin staining analysis. It is filed as organism-based. As to conditions: in vivo, 336 h.
Data set [12] has as its system Mus musculus. Briefly: Anti-inflammatory activity in C57BL/6 mouse model of DSS-induced ulcerative colitis assessed reduction in TLR9 expression in colonic tissues at 10 to 30 mg/kg, ip qd co-administrated with DSS measured on day 7 post dose. Format: functional, organism-based. The procedure, abridged:
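DSS colitis in male C57BL/6 mice (3% DSS, 7 days, ip qd 10 or 30 mg/kg, vehicle controls); colons flash-frozen at day 7, homogenized in lysis buffer with protease/phosphatase inhibitors. Equal protein by BCA run on SDS-PAGE, PVDF, 1% BSA block, primary antibodies 37 °C 1 h then 4 °C overnight, DyLight 800 secondary, infrared scan; β-actin loading control.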

Sequence of Endoplasmin (P14625 whole entry): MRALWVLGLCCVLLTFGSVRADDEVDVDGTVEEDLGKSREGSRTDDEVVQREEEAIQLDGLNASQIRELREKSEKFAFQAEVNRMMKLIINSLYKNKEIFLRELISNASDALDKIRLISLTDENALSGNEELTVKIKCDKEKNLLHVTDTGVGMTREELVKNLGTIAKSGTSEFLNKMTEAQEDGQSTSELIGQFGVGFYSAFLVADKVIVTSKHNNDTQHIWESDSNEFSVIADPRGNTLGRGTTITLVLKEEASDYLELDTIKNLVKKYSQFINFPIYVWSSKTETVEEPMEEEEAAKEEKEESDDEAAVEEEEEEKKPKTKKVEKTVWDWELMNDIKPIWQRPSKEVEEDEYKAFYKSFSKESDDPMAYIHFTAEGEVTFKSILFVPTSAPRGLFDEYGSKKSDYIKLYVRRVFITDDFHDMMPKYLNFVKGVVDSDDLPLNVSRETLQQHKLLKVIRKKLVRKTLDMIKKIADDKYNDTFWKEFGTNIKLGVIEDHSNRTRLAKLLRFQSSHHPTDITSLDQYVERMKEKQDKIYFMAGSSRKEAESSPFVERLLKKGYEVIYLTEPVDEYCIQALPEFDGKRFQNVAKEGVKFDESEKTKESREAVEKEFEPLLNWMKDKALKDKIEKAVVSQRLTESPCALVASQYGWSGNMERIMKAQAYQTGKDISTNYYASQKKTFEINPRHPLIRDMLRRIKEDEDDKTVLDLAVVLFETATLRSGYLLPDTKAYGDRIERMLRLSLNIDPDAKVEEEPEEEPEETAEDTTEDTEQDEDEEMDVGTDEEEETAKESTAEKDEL

For the compound `CC(C)c1ccc(-c2ccc(N[C@H]3CC[C@H](O)CC3)c(C(N)=O)c2)cc1`, in data set [1], the koff stood at 0.0345 s⁻¹. The Activity entry was “Dose-dependent effect” in the data set on Mus musculus [2] and “Non-Toxic” in the data set on Mus musculus [11]. Besides, the K in the data set filed under Canis lupus familiaris [3] was determined as 6.38 ×10⁵ /M/s. Further, the inhibition is 100% in the data set listed under Canis lupus familiaris [4] and “Dose-dependent effect” on Endoplasmin. The kon in [5] was 1680 M⁻¹ s⁻¹. Besides, the “inhibition (INH)” value in data set [6] is “Not Active”. Moreover, the Ratio in data set [7] is over 1000. This compound also gave a pKd in data set [8] of 4.69. Moreover, the outcome in the data set with Mus musculus [9], with Mus musculus [10] and in the data set on Mus musculus [12] was Active.
